Assay results from ChEMBL document CHEMBL1126777, “Mono- and bis(aminomethyl)phenylacetic acid esters as short-acting antiarrhythmic agents. 2” (J Med Chem, 1993).

Legend:
Cavia porcellus [1] = species on record: Cavia porcellus; assay: Dose required to convert acetylstrophanthidin-induced arrhythmia in guinea pig right atria to normal sinus rhythm (number of tissues converted to NSR/number of tissues tested=1/3); format: functional
[2] = In vitro determination of human blood elimination half-life; format: ADME; conditions: whole blood
Cavia porcellus [3] = species on record: Cavia porcellus; assay: Dose required to convert acetylstrophanthidin-induced arrhythmia in guinea pig right atria to normal sinus rhythm (number of tissues converted to NSR/number of tissues tested=4/4); format: functional
Cavia porcellus [4] = species on record: Cavia porcellus; assay: Dose required to convert acetylstrophanthidin-induced arrhythmia in guinea pig right atria to normal sinus rhythm (number of tissues converted to NSR/number of tissues tested=1/4); format: functional
Cavia porcellus [5] = species on record: Cavia porcellus; assay: Dose required to convert acetylstrophanthidin-induced arrhythmia in guinea pig right atria to normal sinus rhythm (number of tissues converted to NSR/number of tissues tested=3/5); format: functional
Cavia porcellus [6] = species on record: Cavia porcellus; assay: Dose required to convert acetylstrophanthidin-induced arrhythmia in guinea pig right atria to normal sinus rhythm (number of tissues converted to NSR/number of tissues tested=3/4); format: functional
[7] = Distribution coefficient was determined; format: physicochemical; conditions: octanol/water
In short: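 Octanol and 0.1 M phosphate buffer at pH 7.4 were pre-saturated with each other by shaking for 16 h. About 5 mg of compound was dissolved in 10 mL buffer. A 5-mL portion was shaken with 5 mL octanol and centrifuged for 5 min. Absorbance of the aqueous phase at 280 nm was read before and after partitioning, diluted to 0.4–0.9. DC = (initial − final)/final, each × dilution factor; mean of two determinations.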

Cavia porcellus [8] = species on record: Cavia porcellus; assay: Dose required to convert acetylstrophanthidin-induced arrhythmia in guinea pig right atria to normal sinus rhythm (number of tissues converted to NSR/number of tissues tested=2/4); format: functional
Canis familiaris [9] = assay: In vivo determination of antiarrhythmic activity as the dose required for the production of 50% normal sinus beats in ouabain dog; format: functional; conditions: Canis lupus familiaris, Heart
In short: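 Dogs with ouabain-induced arrhythmia received the agent by intravenous infusion at 500 µg/kg/min. ED50 is the cumulative administered dose (mg/kg) at which 50% of beats were normal sinus beats; number of animals given.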

Canis familiaris [10] = assay: In vivo determination of antiarrhythmic activity as the dose required for the production of 80% normal sinus beats in Harris dog; format: functional; conditions: Canis lupus familiaris, Heart
In short: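 Harris dog arrhythmia model with intravenous infusion at 150, 225 or 300 µg/kg/min depending on agent. Effective dose is the cumulative administered dose (mg/kg) giving 80% normal sinus beats; number of animals given.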

Cavia porcellus [11] = species on record: Cavia porcellus; assay: Dose required to convert acetylstrophanthidin-induced arrhythmia in guinea pig right atria to normal sinus rhythm (number of tissues converted to NSR/number of tissues tested=3/3); format: functional
Cavia porcellus [12] = species on record: Cavia porcellus; assay: Dose required to convert acetylstrophanthidin-induced arrhythmia in guinea pig right atria to normal sinus rhythm (number of tissues converted to NSR/number of tissues tested=8/8); format: functional
[13] = In vitro determination of human blood elimination half-life; not determined because more than 90% of the drug was metabolized in min; format: ADME; conditions: whole blood
Cavia porcellus [14] = species on record: Cavia porcellus; assay: Dose required to convert acetylstrophanthidin-induced arrhythmia in guinea pig right atria to normal sinus rhythm (number of tissues converted to NSR/number of tissues tested=6/6); format: functional
Cavia porcellus [15] = species on record: Cavia porcellus; assay: Dose required to convert acetylstrophanthidin-induced arrhythmia in guinea pig right atria to normal sinus rhythm (number of tissues converted to NSR/number of tissues tested=5/5); format: functional

O=C(Cc1cc(CN2CCCC2)c(O)c(CN2CCCC2)c1)OCC1CCCCO1 (configuration not stated)
ED (Cavia porcellus [1]): 20 µg/mL
half-life [2]: 3.3 min

O=C(Cc1cc(CN2CCCC2)c(O)c(CN2CCCC2)c1)OCCOc1ccccc1
ED (Cavia porcellus [3]): 16.2 µg/mL
half-life [2]: 2.5 min

O=C(Cc1cc(CN2CCCC2)c(O)c(CN2CCCC2)c1)OCC1CCCO1 (configuration not stated)
ED (Cavia porcellus [4]): 40 µg/mL
half-life [2]: 3.5 min

O=C(Cc1cc(CN2CCCC2)c(O)c(CN2CCCC2)c1)OCc1ccc([N+](=O)[O-])cc1
ED (Cavia porcellus [3]): 5.2 µg/mL
half-life [2]: 6.2 min

O=C(Cc1cc(CN2CCCC2)c(O)c(CN2CCCC2)c1)OCCN1C(=O)c2ccccc2C1=O
ED (Cavia porcellus [5]): 23.3 µg/mL
half-life [2]: 3.8 min

O=C(Cc1cc(CN2CCCC2)c(O)c(CN2CCCC2)c1)OCCc1ccsc1
ED (Cavia porcellus [3]): 6.2 µg/mL
half-life [2]: 34.8 min

O=C(Cc1cc(CN2CCCC2)c(O)c(CN2CCCC2)c1)OCc1ccc2c(c1)OCO2
ED (Cavia porcellus [6]): 10.7 µg/mL
half-life [2]: 9.2 min

O=C(Cc1ccc(O)c(CN2CCN(CC(=O)N3CCCC3)CC2)c1)OCC1COc2ccccc2O1 (configuration not stated)
DC [7]: 7.1
ED (Cavia porcellus [3]): 22.5 µg/mL
half-life [2]: < 1 min

O=C(Cc1cc(CN2CCCC2)c(O)c(CN2CCCC2)c1)OCC1CCc2ccccc2C1 (configuration not stated)
ED (Cavia porcellus [8]): 6 µg/mL
half-life [2]: 2.3 min

O=C(Cc1cc(CN2CCCC2)c(O)c(CN2CCCC2)c1)OCCc1cccs1
ED (Cavia porcellus [3]): 3 µg/mL
half-life [2]: 35.9 min

O=C(Cc1cc(CN2CCCC2)c(O)c(CN2CCCC2)c1)OCc1cccs1
DC [7]: 0.73
ED50 (Canis familiaris [9]): 3.8 mg/kg
ED50 (Canis familiaris [10]): 10.5 mg/kg
ED (Cavia porcellus [3]): 5.5 µg/mL
half-life [2]: 3.5 min

O=C(Cc1ccc(O)c(CN2CCC(N3CCCCC3)CC2)c1)OCC1COc2ccccc2O1 (configuration not stated)
DC [7]: 9.6
ED (Cavia porcellus [11]): 8.3 µg/mL
half-life [2]: < 1 min

O=C(Cc1cc(CN2CCCC2)c(O)c(CN2CCCC2)c1)OCCc1ccccc1
ED (Cavia porcellus [3]): 2.8 µg/mL
half-life [2]: 16.8 min

O=C(Cc1cccc(CN2CCCC2)c1)OCC1COc2ccccc2O1 (configuration not stated)
DC [7]: 39.5
ED (Cavia porcellus [12]): 6.9 µg/mL
half-life [2]: < 1 min

CCN(CC)CC(=O)Nc1c(C)cccc1C [LIDOCAINE]
DC [7]: 19.2
ED50 (Canis familiaris [9]): 8.8 mg/kg
ED50 (Canis familiaris [10]): 37.5 mg/kg

CN1CCN(Cc2cc(CC(=O)OCC3COc4ccccc4O3)ccc2O)CC1 (configuration not stated)
DC [7]: 24
ED (Cavia porcellus [3]): 2.5 µg/mL

O=C(Cc1cc(CN2CCCC2)c(O)c(CN2CCCC2)c1)OCc1c(F)c(F)c(F)c(F)c1F
ED (Cavia porcellus [3]): 7.5 µg/mL
half-life [2]: 11 min

O=C(Cc1ccc(O)c(CN2CCCC2)c1)OCC1COc2ccccc2O1 (configuration not stated)
half-life [13]: < 1 min
DC [7]: 36.3
ED (Cavia porcellus [3]): 1.2 µg/mL

O=C(Cc1cc(CN2CCCC2)c(O)c(CN2CCCC2)c1)OCc1ccoc1
ED (Cavia porcellus [14]): 27.5 µg/mL
half-life [2]: 10.1 min

O=C(Cc1cc(CN2CCCC2)c(O)c(CN2CCCC2)c1)OCc1ccco1
ED (Cavia porcellus [15]): 29.4 µg/mL
half-life [2]: 2.5 min

COc1ccc2c(COC(=O)Cc3cc(CN4CCCC4)c(O)c(CN4CCCC4)c3)cc(=O)oc2c1
ED (Cavia porcellus [11]): 11.7 µg/mL

O=C(Cc1ccc(CN2CCCC2)cc1)OCC1COc2ccccc2O1 (configuration not stated)
DC [7]: 22.1
ED (Cavia porcellus [3]): 10 µg/mL
half-life [2]: < 1 min

O=C(Cc1cc(CN2CCCC2)c(O)c(CN2CCCC2)c1)OCC1COc2ccccc2O1 (configuration not stated)
DC [7]: 2.62
ED50 (Canis familiaris [9]): 4.8 mg/kg
ED50 (Canis familiaris [10]): 14 mg/kg
ED (Cavia porcellus [15]): 7.3 µg/mL
half-life [2]: 7.1 min
